The source made the active and inactive calls. No cut-off for these calls is given here.
Columns and labels:
P388 = experiment: Cytotoxicity against mouse P388 cells; type: functional, cell-based
[1] = Cytotoxicity against BSC1 cells assessed as radius zone size at 120 ug/disk; type: cell-based; settings: chlorocebus aethiops, bsc-1
Procedure, shortened: (§1)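 Disk diffusion assay with 120 µg loaded per disk. The read-out was the excess radius of the zone around the disk, in mm.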

[2] = system: Trichophyton mentagrophytes; experiment: Antimicrobial activity against Trichophyton mentagrophytes at 120 ug/disk; type: functional; procedure, shortened: as §1
Bacillus subtilis = experiment: Antimicrobial activity against Bacillus subtilis at 120 ug/disk; type: functional; procedure, shortened: as §1
HL-60 = experiment: Antiproliferative activity against human HL60 cells after 2 days; type: functional, cell-based; settings: HL-60, 48 h
Candida albicans = experiment: Antimicrobial activity against Candida albicans at 120 ug/disk; type: functional, organism-based
[3] = system: Mycobacterium tuberculosis; experiment: Antimicrobial activity against Mycobacterium tuberculosis at 6.25 ug/mL; type: functional
Escherichia coli = experiment: Antimicrobial activity against Escherichia coli at 120 ug/disk; type: functional, organism-based

| SMILES | IC50 (P388) [µM] | Activity [1] [mm] | zone of inhibition at 120 µg/disc ([2]; read-out: IZ) [mm] | zone of inhibition at 120 µg/disc (Bacillus subtilis; read-out: IZ) [mm] | IC50 (HL-60) [µM] | Activity (Candida albicans) | Activity [2] | inhibition at 6.25 µg/mL [3] [%] | Activity (Escherichia coli) | Activity (Bacillus subtilis) |
| --- | --- | --- | --- | --- | --- | --- | --- | --- | --- | --- |
| CCCCC[C@@H](C/C=C/CCC(=O)O)OC | > 100 | > 4.5 | 3 | 2 |  |  |  |  |  |  |
| CCCCC[C@@H](C/C=C/CCC(=O)NC/C(=C/Cl)[C@H]1C(=O)C(C)(C)C(=O)[C@@H](C)[C@@]1(C)O)OC [MALYNGAMIDE S] | 29 | > 4.5 |  |  | 6 | inactive | inactive | 0 | inactive | inactive |
